The values that follow come from PubChem BioAssay.

The subject of assay [1] is DAF-12 nuclear receptor (Heterodera glycines), GAL4-LBD fusion. The assay is described as follows: hgDAF-12 GAL4 fusion reporter activation, retest – cell-based, luminescence, HEK293, GAL4-LBD fusion, confirmation (AID 743050).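 Further: 0% = DMSO low control and 100% = 2 mM sodium butyrate high control.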 The conditions noted are these: HEK293 GAL4-hgDAF12 luciferase reporter, agonist mode; at 6.8 µM; active compounds read high; percent of butyrate response. For orientation: A reporter such as luciferase makes a cellular process visible.

Assay [2] addresses Oxysterols receptor LXR-beta (Homo sapiens) (UniProt P55055). Put plainly: nonspecific reporter activation via LXR – cell-based, luminescence, HEK293, H. glycines campaign, counter-screen for hgDAF-12 agonist project, confirmation (AID 743051;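 active means mean activation of the triplicate above a set limit carried over from the primary screen, none filed active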). The conditions noted are these: HEK293 Gal4-LXR luciferase reporter, 24 h; at 6.8 µM; active compounds read high. The gist of the method:
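Test system – Gal4-LXR luciferase reporter HEK293 cells · Dosing – single nominal test compound dose of 6.8 µM · Times – 24 h compound exposure at 37 °C, 5% CO2 · Detection – luciferase luminescence · Evaluation – % activation versus DMSO and positive controls · Benchmarks – DMSO low control · Repeats – triplicate wells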
(In general: A counterscreen serves to expose hits that act by an unwanted route or on another target.)

Some of the results follow. Unmarked numbers belong to inactive results. The source made the active and inactive calls.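 How the source made its calls, unless noted: active means mean activation over triplicate wells above the hit cutoff derived from the earlier primary screen (cut at about 11% in these data); inactive means the rest.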

Oxysterols receptor LXR-beta (Homo sapiens), sequence (P55055 whole entry, looked up, the tested form may be a part): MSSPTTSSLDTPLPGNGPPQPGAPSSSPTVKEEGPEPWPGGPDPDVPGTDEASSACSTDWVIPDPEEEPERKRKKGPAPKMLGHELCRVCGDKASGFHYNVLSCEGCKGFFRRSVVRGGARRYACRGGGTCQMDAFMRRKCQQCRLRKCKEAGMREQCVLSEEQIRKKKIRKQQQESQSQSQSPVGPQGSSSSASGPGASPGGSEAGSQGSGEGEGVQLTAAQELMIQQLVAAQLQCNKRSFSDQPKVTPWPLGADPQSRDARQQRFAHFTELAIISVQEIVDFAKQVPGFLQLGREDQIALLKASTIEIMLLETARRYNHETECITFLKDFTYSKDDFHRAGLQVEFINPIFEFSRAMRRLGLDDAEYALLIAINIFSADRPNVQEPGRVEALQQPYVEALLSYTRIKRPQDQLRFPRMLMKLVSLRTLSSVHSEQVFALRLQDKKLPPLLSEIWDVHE

In the case of `O=C(NCCOc1ccccc1)c1ccccc1`, the activation in assay [1] was 13.3% (active); in assay [2], 0.69%.

For `Brc1ccc(C2CC(c3ccccc3)=Nc3ccccc3N2)cc1` (stereo not drawn), the activation in assay [1] was 17.4% (active); in assay [2], 0.65%.

Consider `CC(C)C(=O)Nc1cccc(C(=O)Nc2ccc3c(c2)OCO3)c1`, for which the activation in assay [1] was 14.1% (active); in assay [2], 0.72%.

Take `COc1ccc(-c2cn3cccnc3n2)cc1`: the activation in assay [1] was 9.37%; in assay [2], 0.23%.

With `COc1ccc(NC(=S)N2N=CCC2c2ccccc2)cc1` (stereo not drawn), the values for the activation in assay [1] and in assay [2] were 13.8% (active) and 0.76%, respectively.

`CNS(=O)(=O)c1ccc(NC(=O)Nc2ccc3c(c2)OCO3)cc1`: the activation in assay [1] was 13.2% (active); in assay [2] it was 0.5%.

For `CC(C)c1cc(C(N)=O)c(NC(=O)c2cccc(COc3ccc(Br)cc3)c2)s1`, the activation is 14% (active) in assay [1] and 0.51% in assay [2].

As to `COc1ccc(-c2cn3ccsc3n2)cc1`, the activation is 16.3% (active) in assay [1] and 0.84% in assay [2].

On to `Cc1ccn(-c2cccc(-n3ccc(C)n3)n2)n1`, for which the activation was 15.2% (active) in assay [1] and 0.61% in assay [2].

For `CC(=O)c1cc(C#N)c(SCC(=O)C(C)(C)C)nc1C`, the activation in assay [1] was 14.8% (active); in assay [2] it was 0.48%.

In the case of `O=C(CSC(=S)N1CCCCC1)c1c(F)cccc1F`, the activation in assay [1] was 13.4% (active); in assay [2], 0.64%.

With `Cc1ccc(NC(=O)c2sccc2C)cc1[N+](=O)[O-]`, the activation is 11% (active) in assay [1] and 0.43% in assay [2].

For the compound `CCOc1ccc(OCc2cccc(C(=O)N(CC)CC)c2)cc1`, the activation in assay [1] was 19.5% (active); in assay [2], 0.78%.

In the case of `Cc1ccc(C(=O)NNc2ncnc3ccccc23)cc1`, the activation in assay [1] was 9.47%; in assay [2], 0.43%.
